This passage reports Activity results from ChEMBL document CHEMBL1147041, “Modulation of human neural stem cell differentiation in Alzheimer (APP23) transgenic mice by phenserine” (2007).

Calls of active or inactive are those of the source. The calls are words filed in the database; no cut-off is given here.

Assay [1] can be described thus: Effect on neuronal differentiation of human neural stem cells transplanted in APP23 transgenic mouse hippocampus CA1 region assessed as increase of beta-3 tubulin+/BrdU+ count at 25 mg/kg/day, ip for 14 days. It counts as functional, Neural stem cell. The following applies: route intraperitoneal. The method, boiled down:
(§1)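 Mice received daily i.p. drug or saline for 14 days. BrdU-labelled (3 µM, 48 h) fetal human neural stem cells, ≈105 cells, were then injected into the right lateral ventricle with no immunosuppression. Daily injections resumed for 1 week after a 2-day recovery. At 6 weeks, 20 µm coronal sections from paraformaldehyde-perfused brains were double-stained for BrdU plus GFAP or β-III tubulin. Cells were counted bilaterally at ×400 on 4–6 sections per mouse, n = 6–7 per group, and compared by ANOVA.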

Assay [2] deals with Mus musculus. As to the kind of experiment: Decrease in glial fibrillary acidic protein expression in APP23 transgenic mouse hippocampus at 25 mg/kg/day, ip for 14 days by Western blot relative to control. It counts as functional. Further details: scale not given: the % may be the effect or the level left. The following applies: route intraperitoneal.
A short description of assay [3]: Effect on neuronal differentiation of human neural stem cells transplanted in APP23 transgenic mouse motor cortex region assessed as increase of beta-3 tubulin+/BrdU+ count at 25 mg/kg/day, ip for 14 days. It counts as functional, Neural stem cell. The following applies: route intraperitoneal. The gist of the method:
as §1

Assay [4] concerns Mus musculus. As to the kind of experiment: Decrease in amyloid precursor protein expression in APP23 transgenic mouse cerebral cortices at 25 mg/kg/day, ip for 14 days by Western blot relative to control. It counts as functional, organism-based. On the technique in general: Immunoblotting shows a protein as a band on a membrane.
Assay [5] can be described thus: Effect on neuronal differentiation of human neural stem cells transplanted in APP23 transgenic mouse somatosensory region assessed as increase of beta-3 tubulin+/BrdU+ count at 25 mg/kg/day, ip for 14 days. It counts as functional, Neural stem cell. The following applies: route intraperitoneal. The gist of the method: as §1
Assay [6] in a line: Effect on neuronal differentiation of human neural stem cells transplanted in APP23 transgenic mouse hippocampus CA2 region assessed as increase of beta-3 tubulin+/BrdU+ count at 25 mg/kg/day, ip for 14 days. The following applies: route intraperitoneal. It counts as functional, Neural stem cell. The gist of the method:
as §1

Assay [7] in a line: Effect on glial differentiation of human neural stem cells transplanted in APP23 transgenic mouse hippocampus assessed as reduction of GFAP+/BrdU+ count at 25 mg/kg/day, ip for 14 days by fluorescent immunohistochemistry. It counts as functional, Neural stem cell. Further details: scale not given: the % may be the effect or the level left. The following applies: route intraperitoneal. The gist of the method: as §1

Assay [8] relates to Mus musculus. As to the kind of experiment: Decrease in amyloid precursor protein expression in APP23 transgenic mouse hippocampus at 25 mg/kg/day, ip for 14 days by Western blot relative to control. The format is functional. Further details: scale not given: the % may be the effect or the level left. The following applies: route intraperitoneal.
Assay [9] can be described thus: Effect on neuronal differentiation of human neural stem cells transplanted in wild type mouse hippocampus CA1 region assessed as increase of beta-3 tubulin+/BrdU+ count at 25 mg/kg/day, ip for 14 days. The format is functional, Neural stem cell. The following applies: route intraperitoneal. The method, boiled down: as §1
The test system of assay [10] is Mus musculus. As to the kind of experiment: Decrease in amyloid precursor protein expression in wild type mouse cerebral cortices at 25 mg/kg/day, ip for 14 days by Western blot relative to control. The format is functional, organism-based.

On to `CN1CC[C@]2(C)c3cc(OC(=O)Nc4ccccc4)ccc3N(C)C12` (stereo not given in full), for which the Activity was 32% in assay [1]; 36% in the assay on Mus musculus [2]; 32% in assay [3]; 32% in assay [5]; 32% in assay [6]; 28% in assay [7]. In addition, the Activity is reported as 38% in the assay with Mus musculus [8] and 40% in assay [9]. For the same compound, the outcome in the assay with Mus musculus [4] and in the assay on Mus musculus [10] was Active.
